# Screening data from PubChem BioAssay.
# The list is not random: actives were taken first. Their share in the collection is about 1.9%.
# UBC13 polyUb: human UBC13 polyubiquitination inhibition; UBC13 polyubiquitin chain formation, TR-FRET; inhibition, % at 20 µM; hit rate 0.47% among 330,000; AID 485273; in the data active = inhibition above about 45%, passing the limit was not always enough
# Target sequence (P61088 whole entry, looked up): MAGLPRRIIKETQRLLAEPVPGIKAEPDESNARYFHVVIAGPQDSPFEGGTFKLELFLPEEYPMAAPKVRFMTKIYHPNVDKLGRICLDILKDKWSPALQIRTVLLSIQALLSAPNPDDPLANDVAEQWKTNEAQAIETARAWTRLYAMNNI
# IDE cell activ: boosts human insulin-degrading enzyme activity in HEK cells; FAbeta-B cleavage, fluorescence polarization; 0% vehicle, 100% cell-free pure enzyme wells; hit rate 0.073% among 340,000; AID 493087; activation, % at 5.96 µM; P14735;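 active = activation above the mean of all tested compounds plus 3 SD, set per screening campaign, cut at about 17% in these data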
# IDE inh: inhibits human insulin-degrading enzyme in HEK cells. P14735. FAbetaB cleavage, fluorescence polarization. inhibition, % at 5.59 µM. hit rate 0.41% among 320,000. AID 434962;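 active = percent inhibition above the average of all tested compounds plus 3 SD, set per screening campaign, cut at about 16% in these data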;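 note: IDE supplied by intact live HEK cells; FP after avidin binding of uncleaved biotin substrate so inhibition keeps polarization high; 0% = DMSO wells and 100% = 60 µM reference IDE inhibitor Ii1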
# procasp3 activ: procaspase-3 (human) activation; P42574; recombinant procaspase-3 D3A, Ac-DEVD-pNA absorbance 405 nm; activation, % at 8.5 µM; hit rate 0.11% among 330,000;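 active = activation above the mean of all tested compounds plus 3 SD, cut at about 21% in these data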;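 note: 0% = DMSO alone and 100% = DMSO wells spiked with extra 5 µM PC-3 D3A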
# Target sequence (P42574 whole entry D9A/D28A/D175A): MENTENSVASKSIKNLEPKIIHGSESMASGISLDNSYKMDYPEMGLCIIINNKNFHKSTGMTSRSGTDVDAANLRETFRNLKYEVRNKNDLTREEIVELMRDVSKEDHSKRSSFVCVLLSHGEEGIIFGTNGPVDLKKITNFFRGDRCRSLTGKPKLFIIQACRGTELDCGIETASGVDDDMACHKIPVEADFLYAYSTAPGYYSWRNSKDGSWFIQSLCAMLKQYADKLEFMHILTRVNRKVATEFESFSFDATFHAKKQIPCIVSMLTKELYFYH
#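 Technique: 405 nm absorbance of p-nitroaniline, reads at 0 and 120 min; Test system: Procaspase-3 D3A mutant; Incubation: 1 h enzyme-compound preincubation, then 2 h substrate reaction, 25 °C; Repeats: singlicate, each compound tested once; Benchmarks: low control DMSO wells, high control DMSO plus 5 µM PC-3 D3A.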
# procasp7 counter: counter-screen: procaspase-7 (human) activation; recombinant procaspase-7, Ac-DEVD-pNA absorbance 405 nm; D23A/D198A/D206A triple mutant, cannot self-cleave; scale: DMSO 0, 5 µM enzyme 100; activation, % at 8.5 µM; hit rate 0.093% among 330,000; AID 463210;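 active = percent activation above the screen-wide mean plus 3 SD, cut at about 25% in these data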
# Target sequence (P55210 whole entry D23A/D198A/D206A): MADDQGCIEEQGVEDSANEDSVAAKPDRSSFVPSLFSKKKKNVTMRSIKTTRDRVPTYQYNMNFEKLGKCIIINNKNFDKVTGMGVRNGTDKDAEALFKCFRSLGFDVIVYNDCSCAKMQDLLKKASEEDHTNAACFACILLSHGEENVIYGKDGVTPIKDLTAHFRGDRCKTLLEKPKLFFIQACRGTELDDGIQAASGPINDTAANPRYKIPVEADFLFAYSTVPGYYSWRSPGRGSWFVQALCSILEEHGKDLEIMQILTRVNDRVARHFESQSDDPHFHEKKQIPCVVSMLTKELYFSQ
#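 System: Uncleavable procaspase-7 mutant enzyme; Amount: 2 µM procaspase-7 mutant as dispensed; Schedule: 1 h compound preincubation, 2 h substrate cleavage, 25 °C; Measured by: 405 nm absorbance of p-nitroaniline; Evaluation: percent activation from buffer-corrected 0–120 min absorbance change; Control set: low DMSO alone, high DMSO plus 5 µM PC-7.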
# PHOSPHO1 inh: inhibitors of human PHOSPHO1 phosphatase | Q8TCT1 | recombinant PHOSPHO1, absorbance phosphatase assay | inhibition, % at 13.3 µM | hit rate 1.1% among 290,000; in the data active = inhibition above about 60%
# IDE inh confirm: cellular human IDE inhibition, confirmation; shares compounds with IDE inh; HEK cells, FAbetaB cleavage, fluorescence polarization; inhibition, % at 5.59 µM; hit rate 51% among 1,200;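 active = mean inhibition across triplicate wells above the cutoff set by the earlier primary insulin-degrading enzyme screen, cut at about 16% in these data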;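 note: 0% = DMSO wells and 100% = 60 µM reference IDE inhibitor Ii1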
# HEK cytotox: counter-screen for IDE inhibitors: cytotoxicity in HEK cells. HEK293 cytotoxicity, ATP luminescence. shares compounds with IDE inh. hit rate 28% among 1,200. inhibition, % at 5.59 µM. AID 449730; in the data active = inhibition above about 22%;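 note: 0% = vehicle wells and 100% = reference cytotoxic drug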
# * hit, by the source's call; · = no result given.
SMILES,UBC13 polyUb,IDE cell activ,IDE inh,procasp3 activ,procasp7 counter,PHOSPHO1 inh,others
O=C(NS(=O)(=O)Nc1ccccc1)C1=C(N2CCCC2)COC1=O,-9.0,33.9*,-0.1,-3.5,1.3,·,
Cn1nc2c3cc(F)ccc3n(Cc3ccc(F)cc3)cc-2c1=O,3.9,2.2,2.3,-2.5,-1.8,42.2,
Cc1cccc(-n2c(-c3csc(C)c3)n[nH]c2=S)c1,-8.7,-25.9,7.3,-12.5,-14.8,99.2*,
CCC(CC)C(=O)Nc1nnc(S(=O)(=O)Nc2ccccc2C)s1,-10.0,1.1,1.4,-1.4,4.2,9.3,
Cc1nc(N2CCN(c3ccccn3)CC2)c2c(C)c(C(=O)N3CCN(c4cccc(Cl)c4)CC3)sc2n1,40.2,-0.7,1.0,1.8,5.5,40.0,
COc1ccc(CNc2nc3ccccc3n2CCN2CCOCC2)cc1,-0.6,17.8*,-2.4,-10.4,1.9,-7.3,
CCOc1cc(/C=C2\SC(=S)N(C(C(=O)O)c3ccccc3)C2=O)ccc1O (stereo unspecified),-62.8,-113.8,67.8*,-19.1,-35.1,12.1,IDE inh confirm=139.8*;HEK cytotox=11.4
COc1ccc(C(=O)C(C)OC(=O)COc2ccccc2)cc1 (stereo unspecified),6.3,0.0,1.9,12.1,5.1,·,
Cc1cc(C(=O)CSc2nnc(N)s2)c(C)n1CCc1ccc(F)cc1,3.6,2.8,2.2,5.5,-7.8,-54.7,
CCn1c(-c2cc(-c3ccccc3OC)nc3ccccc23)n[nH]c1=S,-3.0,-22.5,16.2*,-5.4,-0.8,13.3,IDE inh confirm=9.7;HEK cytotox=8.4
CN(C(=O)c1ccc(F)cc1)c1ccc(OCC(=O)Nc2ccccc2C(=O)O)cc1,11.9,-11.6,7.7,3.6,9.6,·,
c1ccc(CNc2cncnc2)cc1,3.3,-0.7,2.2,-4.9,-2.7,19.3,
COC(=O)[C@@H](NC(=O)c1ccc(OC2CCN(Cc3ccccn3)CC2)cc1)C(C)C,-14.4,0.7,8.4,4.8,-5.8,60.1*,
CC(C)=CCc1cc([C@@H]2COc3c(ccc4c3C=CC(C)(C)O4)C2)c(O)cc1O,-10.9,3.7,5.2,1.0,-2.7,·,
Cc1cccc(N(CC(=O)NC(C)(C)C)C(=O)CCC(=O)Nc2nccs2)c1,1.4,7.5,7.4,5.3,4.1,31.1,
O=S(=O)(/C=C/C=C/S(=O)(=O)c1ccccc1)c1ccccc1,·,-4.7,·,·,·,·,
Cc1cc(C=O)c(C)n1-c1cccc(C(=O)O)c1,-2.6,-3.3,3.6,-3.3,13.4,56.0,
Cc1n[nH]c(C)c1N1C(=O)c2cccc3c(N4CCCCCC4)ccc(c23)C1=O,-226.3,-67.2,121.7*,-4.8,-3.6,18.1,IDE inh confirm=25.9*;HEK cytotox=10.3
COC(=O)c1ccc(CC(=O)c2ccc(O)cc2O)o1,-11.1,2.0,6.7,-2.9,8.0,63.7*,
COc1ccc(-n2cc(CN3CCCC3)c(-c3cccc(F)c3)n2)cc1,22.7,5.4,3.8,3.3,2.2,61.1*,
O=C1NC(=S)NC1(c1ccccc1)c1ccccc1,·,3.8,·,·,·,·,
CCN(CC)S(=O)(=O)c1ccc(N2CCOCC2)c(NC(=S)NC(=O)c2ccco2)c1,5.4,5.0,1.4,-8.6,-17.9,-44.8,
CC(=O)Oc1ccc(Cl)cc1/C=C/c1cc(OC(C)=O)c2ccccc2n1,·,·,37.0*,-5.7,-2.7,-7.1,IDE inh confirm=88.6*;HEK cytotox=19.4
O=C(NN=Cc1c(O)ccc2ccccc12)c1ccc2c(c1)OCO2,-29.5,-34.5,30.0*,-0.7,-33.4,·,IDE inh confirm=54.2*;HEK cytotox=111.7*
COc1ccc2[nH]c(=S)[nH]c2c1,3.8,0.8,4.7,0.6,2.9,91.7*,
SMILES,UBC13 polyUb,IDE cell activ,IDE inh,procasp3 activ,procasp7 counter,PHOSPHO1 inh,others
Clc1ccc(C2Nc3ccccc3-n3cccc32)cc1 (stereo unspecified),15.8,1.6,0.5,-1.8,27.7*,4.9,
CC(C)Cn1c(-c2cccs2)nc2nc3ccccc3nc21,37.7,-2.1,-0.9,0.3,-2.4,5.7,
O=C(O)C(c1ccccc1)N1C(=O)/C(=C\c2ccc(O)c(O)c2)SC1=S (stereo unspecified),-50.9,-55.2,66.8*,-9.1,-15.7,34.0,IDE inh confirm=83.6*;HEK cytotox=11.7
COc1cc(/C=C/C(=O)c2ccc(NS(=O)(=O)c3ccc(C)cc3)cc2)cc(OC)c1O,·,-23.3,26.6*,-11.2,-14.0,-5.2,IDE inh confirm=55.9*;HEK cytotox=44.7*
Cc1cc[n+](C(C)C(=O)c2ccc(-c3ccccc3)cc2)cc1 (stereo unspecified),3.9,-16.3,21.1*,2.4,4.0,5.4,IDE inh confirm=8.4;HEK cytotox=77.2*
O=c1c(O)c(-c2cccs2)oc2ccc(Cl)cc12,-17.9,24.0*,70.0*,4.5,17.1,-6.0,IDE inh confirm=25.9*;HEK cytotox=9.1
COc1cc(/C=C2\SC(=Nc3ccccc3)NC2=O)cc(Cl)c1O,-82.2,-112.3,134.2*,-10.1,-18.5,9.4,IDE inh confirm=150.0*;HEK cytotox=28.2*
COc1ccc(-c2cc(=O)oc3cc(OC(C)C(=O)NCc4ccccn4)ccc23)cc1 (stereo unspecified),10.9,1.5,-3.1,5.6,2.3,33.8,
CCOc1cc(/C=C2/SC(=S)N(CC3CCCO3)C2=O)ccc1O (stereo unspecified),-79.3,-74.4,34.8*,-2.2,-15.4,35.3,IDE inh confirm=123.5*;HEK cytotox=24.3*
Cc1cc(NC(=O)CCSc2ccc(Cl)cc2)no1,9.2,0.2,0.5,7.8,11.9,61.8*,
Cc1ccc(OCCCC(=O)NC2CCCCC2)cc1,3.7,-5.6,4.7,-0.3,3.8,18.5,
C=CCN1C(=O)C2(NNc3ccccc3O2)c2ccccc21 (stereo unspecified),-83.9,0.2,2.4,-12.8,-8.2,86.8*,
c1ccc(C[n+]2csc3ccccc32)cc1,17.0,-38.4,26.1*,-21.4,-25.2,56.5,IDE inh confirm=11.0;HEK cytotox=9.6
COCCNC(=O)Cn1c(=O)n(CCCC(=O)NCc2ccc3c(c2)OCO3)c(=O)c2sccc21,10.7,0.1,6.0,0.9,3.5,14.3,
O=C(NCCc1ccc(Cl)cc1)c1ccc2c(c1)OCCO2,0.3,1.8,4.5,-5.8,3.6,-0.6,
CC(=O)Nc1cc(N=Cc2ccc(O)cc2O)c(Cl)cc1Cl,2.8,-54.7,17.9*,11.4,-0.3,9.4,IDE inh confirm=32.3*;HEK cytotox=11.2
Cc1ccc2nc3sc(C(=O)NCc4ccco4)c(N)c3cc2c1,-21.8,0.5,4.1,-13.4,-25.0,-32.2,
O=C(CSc1nnc2c(n1)[nH]c1ccccc12)Nc1nncs1,-8.4,1.8,-2.6,11.9,-7.3,34.8,
Cc1c(-n2cc(C(=O)c3cc(Cl)ccc3O)cc(C#N)c2=O)c(=O)n(-c2ccccc2)n1C,1.2,-11.6,17.2*,0.0,-1.2,-16.4,IDE inh confirm=24.8*;HEK cytotox=3.5
Fc1cccc(C[n+]2csc3ccccc32)c1,14.5,-38.2,22.4*,-10.7,-29.2,-24.1,IDE inh confirm=10.7;HEK cytotox=12.4
